Test results published in ChEMBL document CHEMBL1141663, “Synthesis and antibacterial activity of bis-[2-hydroxy-3-(1,7,8,9,10-pentamethyl-3,5-dioxo-4-aza-tricyclo[5.2.1.0(2,6)]dec-8-en-4-yloxy)-propyl]-dimethyl-ammonium chloride” (2008).
Active and inactive are the calls of the source.

Columns and labels:
Staphylococcus aureus [1] = assay: Antibacterial activity against Staphylococcus aureus NCTC 4163 at 10 ug/disk after 24 to 48 hrs by disc-diffusion method; assay type: functional, organism-based
Staphylococcus aureus [2] = assay: Antibacterial activity against Staphylococcus aureus ATCC 29213 at 10 ug/disk after 24 to 48 hrs by disc-diffusion method; assay type: functional, organism-based
Escherichia coli [3] = assay: Antibacterial activity against Escherichia coli ATCC […] at 10 ug/disk after 24 to 48 hrs by disc-diffusion method; assay type: functional, organism-based
Staphylococcus aureus [4] = assay: Antibacterial activity against Staphylococcus aureus ATCC 6538P at 10 ug/disk after 24 to 48 hrs by disc-diffusion method
[5] = system: Bordetella bronchiseptica; assay: Antibacterial activity against Bordetella bronchiseptica ATCC 4617 at 10 ug/disk after 24 to 48 hrs by disc-diffusion method; assay type: functional, organism-based
Pseudomonas aeruginosa [6] = assay: Antibacterial activity against Pseudomonas aeruginosa NCTC 6749 at 10 ug/disk after 24 to 48 hrs by disc-diffusion method; assay type: functional, organism-based
Pseudomonas aeruginosa [7] = assay: Antibacterial activity against Pseudomonas aeruginosa ATCC […] at 10 ug/disk after 24 to 48 hrs by disc-diffusion method; assay type: functional, organism-based
Escherichia coli [8] = assay: Antibacterial activity against Escherichia coli ATCC […] at 10 ug/disk after 24 to 48 hrs by disc-diffusion method; assay type: functional, organism-based
Staphylococcus aureus [9] = assay: Antibacterial activity against Staphylococcus aureus ATCC 25923 at 10 ug/disk after 24 to 48 hrs by disc-diffusion method
Candida albicans [10] = assay: microbe, parasite or virus in culture; conditions: ATCC 10231, read-out: IZ
Bacillus subtilis [11] = assay: Antibacterial activity against Bacillus subtilis ATCC 6633 at 10 ug/disk after 24 to 48 hrs by disc-diffusion method; assay type: functional, organism-based
Enterococcus hirae [12] = assay: Antibacterial activity against Enterococcus hirae ATCC 10541 at 10 ug/disk after 24 to 48 hrs by disc-diffusion method
Staphylococcus aureus [13] = assay: Antibacterial activity against methicillin-resistant Staphylococcus aureus 46/05 isolates after 18 hrs; assay type: functional
Method in brief: (§1)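 Agar-dilution MIC on Mueller–Hinton II agar per CLSI guidelines. Aqueous test solutions were added to liquid agar to give two dilution series across 6.25–400 µg/mL. Solidified plates were spot-inoculated with 2 µL aliquots to a final inoculum of 10^4 […]. […] Strains were standard S. aureus strains or hospital patient isolates typed MSSA/MRSA.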

Staphylococcus aureus [14] = assay: Antibacterial activity against methicillin-resistant Staphylococcus aureus 54/05 isolates after 18 hrs; assay type: functional; method in brief: as §1
Staphylococcus aureus [15] = assay: Antibacterial activity against methicillin-susceptible Staphylococcus aureus 38/05 isolates after 18 hrs; assay type: functional; method in brief: as §1
Staphylococcus aureus [16] = assay: Antibacterial activity against methicillin-susceptible Staphylococcus aureus 14/04 isolates after 18 hrs; assay type: functional; method in brief: as §1
Pseudomonas aeruginosa [17] = assay: microbe, parasite or virus in culture; conditions: NCTC 6749, read-out: IZ
Staphylococcus aureus [18] = assay: Antibacterial activity against methicillin-resistant Staphylococcus aureus 92/06 isolates after 18 hrs; assay type: functional; method in brief: as §1
Candida albicans [19] = assay: Antimicrobial activity against Candida albicans ATCC 10231 at 5 ug/disk after 24 to 48 hrs by disc-diffusion method; assay type: functional, organism-based
Staphylococcus aureus [20] = assay: microbe, parasite or virus in culture; conditions: NCTC 4163, read-out: IZ
Staphylococcus aureus [21] = assay: Antibacterial activity against methicillin-resistant Staphylococcus aureus 83/05 isolates after 18 hrs; assay type: functional; method in brief: as §1
Staphylococcus aureus [22] = assay: Antibacterial activity against Staphylococcus aureus NCTC 4163 after 18 hrs; assay type: functional; conditions: NCTC 4163, 18 h; method in brief: as §1
Escherichia coli [23] = assay: microbe, parasite or virus in culture; conditions: ATCC 10538, read-out: IZ
Staphylococcus aureus [24] = assay: Antibacterial activity against methicillin-resistant Staphylococcus aureus 19/04 isolates after 18 hrs; assay type: functional; method in brief: as §1
Staphylococcus aureus [25] = assay: Antibacterial activity against methicillin-susceptible Staphylococcus aureus 40/05 isolates after 18 hrs; assay type: functional; method in brief: as §1
Staphylococcus aureus [26] = assay: Antibacterial activity against methicillin-susceptible Staphylococcus aureus 65/05 isolates after 18 hrs; assay type: functional; method in brief: as §1
Staphylococcus aureus [27] = assay: Antibacterial activity against methicillin-susceptible Staphylococcus aureus 101/06 isolates after 18 hrs; assay type: functional; method in brief: as §1
Staphylococcus aureus [28] = assay: Antibacterial activity against methicillin-resistant Staphylococcus aureus 29/04 isolates after 18 hrs; assay type: functional; method in brief: as §1
Staphylococcus aureus [29] = assay: Antibacterial activity against methicillin-susceptible Staphylococcus aureus 98/06 isolates after 18 hrs; assay type: functional; method in brief: as §1
Staphylococcus aureus [30] = assay: Antibacterial activity against methicillin-resistant Staphylococcus aureus 79/05 isolates after 18 hrs; assay type: functional; method in brief: as §1
Staphylococcus aureus [31] = assay: Antibacterial activity against methicillin-susceptible Staphylococcus aureus 2/04 isolates after 18 hrs; assay type: functional; method in brief: as §1
Staphylococcus aureus [32] = assay: Antibacterial activity against methicillin-resistant Staphylococcus aureus 56/05 isolates after 18 hrs; assay type: functional; method in brief: as §1
Staphylococcus aureus [33] = assay: microbe, parasite or virus in culture; conditions: ATCC 6538P, read-out: IZ
Staphylococcus aureus [34] = assay: Antibacterial activity against methicillin-susceptible Staphylococcus aureus 28/04 isolates after 18 hrs; assay type: functional; method in brief: as §1
Staphylococcus aureus [35] = assay: Antibacterial activity against methicillin-resistant Staphylococcus aureus 55/05 isolates after 18 hrs; assay type: functional; method in brief: as §1
Staphylococcus aureus [36] = assay: Antibacterial activity against methicillin-susceptible Staphylococcus aureus 102/06 isolates after 18 hrs; assay type: functional; method in brief: as §1
Staphylococcus aureus [37] = assay: Antibacterial activity against Staphylococcus aureus ATCC 6538P after 18 hrs; assay type: functional; method in brief: as §1
Staphylococcus aureus [38] = assay: Antibacterial activity against methicillin-susceptible Staphylococcus aureus 3/04 isolates after 18 hrs; assay type: functional; method in brief: as §1
Staphylococcus aureus [39] = assay: Antibacterial activity against methicillin-susceptible Staphylococcus aureus 7/04 isolates after 18 hrs; assay type: functional; method in brief: as §1
Staphylococcus aureus [40] = assay: Antibacterial activity against methicillin-resistant Staphylococcus aureus 53/05 isolates after 18 hrs; assay type: functional; method in brief: as §1
Staphylococcus aureus [41] = assay: Antibacterial activity against methicillin-resistant Staphylococcus aureus 48/05 isolates after 18 hrs; assay type: functional; method in brief: as §1
Staphylococcus aureus [42] = assay: Antibacterial activity against methicillin-susceptible Staphylococcus aureus 4/04 isolates after 18 hrs; assay type: functional; method in brief: as §1
Staphylococcus aureus [43] = assay: Antibacterial activity against methicillin-susceptible Staphylococcus aureus 6/04 isolates after 18 hrs; assay type: functional; method in brief: as §1
Staphylococcus aureus [44] = assay: Antibacterial activity against methicillin-resistant Staphylococcus aureus 1/04 isolates after 18 hrs; assay type: functional; method in brief: as §1
Staphylococcus aureus [45] = assay: Antibacterial activity against methicillin-susceptible Staphylococcus aureus 42/05 isolates after 18 hrs; assay type: functional; method in brief: as §1
Escherichia coli [46] = assay: microbe, parasite or virus in culture; conditions: ATCC 25922, read-out: IZ
Staphylococcus aureus [47] = assay: Antibacterial activity against methicillin-resistant Staphylococcus aureus 91/06 isolates after 18 hrs; assay type: functional; method in brief: as §1
Staphylococcus aureus [48] = assay: Antibacterial activity against methicillin-susceptible Staphylococcus aureus 72/05 isolates after 18 hrs; assay type: functional; method in brief: as §1
Staphylococcus aureus [49] = assay: Antibacterial activity against methicillin-resistant Staphylococcus aureus 47/05 isolates after 18 hrs; assay type: functional; method in brief: as §1
Enterococcus hirae [50] = assay: Antibacterial activity against Enterococcus hirae ATCC 10541 at 5 ug/disk after 24 to 48 hrs by disc-diffusion method; assay type: functional, organism-based
Staphylococcus aureus [51] = assay: Antibacterial activity against Staphylococcus aureus ATCC 29213 after 18 hrs; assay type: functional; conditions: ATCC 29213, 18 h; method in brief: as §1
Staphylococcus aureus [52] = assay: Antibacterial activity against methicillin-susceptible Staphylococcus aureus 60/05 isolates after 18 hrs; assay type: functional; method in brief: as §1
Staphylococcus aureus [53] = assay: Antibacterial activity against methicillin-susceptible Staphylococcus aureus 49/05 isolates after 18 hrs; assay type: functional; method in brief: as §1
Bacillus subtilis [54] = assay: microbe, parasite or virus in culture; conditions: ATCC 6633, read-out: IZ
Staphylococcus aureus [55] = assay: microbe, parasite or virus in culture; conditions: ATCC 25923, read-out: IZ
Pseudomonas aeruginosa [56] = assay: microbe, parasite or virus in culture; conditions: ATCC 15442, read-out: IZ
Staphylococcus aureus [57] = assay: Antibacterial activity against methicillin-susceptible Staphylococcus aureus 69/05 isolates after 18 hrs; assay type: functional; method in brief: as §1
Staphylococcus aureus [58] = assay: Antibacterial activity against methicillin-resistant Staphylococcus aureus 93/06 isolates after 18 hrs; assay type: functional; method in brief: as §1
Staphylococcus aureus [59] = assay: Antibacterial activity against Staphylococcus aureus ATCC 25923 after 18 hrs; assay type: functional; conditions: ATCC 25923, 18 h; method in brief: as §1
[60] = system: Bordetella bronchiseptica; assay: microbe, parasite or virus in culture; conditions: ATCC 4617, read-out: IZ
Staphylococcus aureus [61] = assay: microbe, parasite or virus in culture; conditions: ATCC 29213, read-out: IZ

Clc1ccc(COC(Cn2ccnc2)c2ccc(Cl)cc2Cl)c(Cl)c1 (stereo unspecified) [MICONAZOLE]
20 mm: zone of inhibition at 10 µg/disc (Candida albicans [10])
inactive: Activity (Staphylococcus aureus [1]) | Activity (Staphylococcus aureus [2]) | Activity (Escherichia coli [3]) | Activity (Staphylococcus aureus [4]) | Activity [5] | Activity (Pseudomonas aeruginosa [6]) | Activity (Pseudomonas aeruginosa [7]) | Activity (Escherichia coli [8]) | Activity (Staphylococcus aureus [9]) | Activity (Bacillus subtilis [11]) | Activity (Enterococcus hirae [12])

O=C(O)c1cn(C2CC2)c2cc(N3CCNCC3)c(F)cc2c1=O [CIPROFLOXACIN]
0.5 µg/mL: MIC (Staphylococcus aureus [22]) | MIC (Staphylococcus aureus [25]) | MIC (Staphylococcus aureus [26]) | MIC (Staphylococcus aureus [36]) | MIC (Staphylococcus aureus [37]) | MIC (Staphylococcus aureus [51]) | MIC (Staphylococcus aureus [52]) | MIC (Staphylococcus aureus [59])
> 128 µg/mL: MIC (Staphylococcus aureus [47])
64 µg/mL: MIC (Staphylococcus aureus [13]) | MIC (Staphylococcus aureus [24]) | MIC (Staphylococcus aureus [28]) | MIC (Staphylococcus aureus [44])
0.25 µg/mL: MIC (Staphylococcus aureus [15]) | MIC (Staphylococcus aureus [27]) | MIC (Staphylococcus aureus [29]) | MIC (Staphylococcus aureus [38]) | MIC (Staphylococcus aureus [42]) | MIC (Staphylococcus aureus [43]) | MIC (Staphylococcus aureus [48]) | MIC (Staphylococcus aureus [53])
34 mm: zone of inhibition at 5 µg/disc (Escherichia coli [23])
8 µg/mL: MIC (Staphylococcus aureus [18])
> 4 µg/mL: MIC (Staphylococcus aureus [31])
31 mm: zone of inhibition at 5 µg/disc [60]
128 µg/mL: MIC (Staphylococcus aureus [14]) | MIC (Staphylococcus aureus [30]) | MIC (Staphylococcus aureus [35]) | MIC (Staphylococcus aureus [40]) | MIC (Staphylococcus aureus [41]) | MIC (Staphylococcus aureus [49]) | MIC (Staphylococcus aureus [58])
2 µg/mL: MIC (Staphylococcus aureus [39]) | MIC (Staphylococcus aureus [45]) | MIC (Staphylococcus aureus [57])
inactive: Activity (Candida albicans [19]) | Activity (Enterococcus hirae [50])
28 mm: zone of inhibition at 5 µg/disc (Staphylococcus aureus [33])
35 mm: zone of inhibition at 5 µg/disc (Escherichia coli [46])
26 mm: zone of inhibition at 5 µg/disc (Pseudomonas aeruginosa [17]) | zone of inhibition at 5 µg/disc (Staphylococcus aureus [20]) | zone of inhibition at 5 µg/disc (Staphylococcus aureus [55]) | zone of inhibition at 5 µg/disc (Pseudomonas aeruginosa [56])
1 µg/mL: MIC (Staphylococcus aureus [16]) | MIC (Staphylococcus aureus [34])
40 mm: zone of inhibition at 5 µg/disc (Bacillus subtilis [54])
32 µg/mL: MIC (Staphylococcus aureus [21]) | MIC (Staphylococcus aureus [32])
22 mm: zone of inhibition at 5 µg/disc (Staphylococcus aureus [61])
